Statin myotox sup: suppression of simvastatin myotoxicity | rescue of ATP level, % at 7.49 µM | 330,000 compounds, 0.78% hits | C2C12 myotubes + simvastatin, ATP luminescence, 48 h; scaled: DMSO 0, geranylgeraniol control 100;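 active = mean ATP rescue above about 67%, or every replicate alone reaching that limit, limit read from the data, passing the limit was not always enough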;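 also: myotubes were challenged with 10 µM simvastatin during compound exposure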
Cneo AK release: causes C. neoformans cell lysis; 360,000 compounds, 0.2% hits; lysis activity, % at 15 µM; adenylate kinase release luminescence, 4 h; normalised: neutral wells 0, clomiphene wells 100;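 active = mean lysis activity across replicates of at least 80%, whatever share of replicates individually reach that level; inactive = mean lysis activity below 80%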
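Material – log-phase Cryptococcus neoformans yeast cells · Input – 5 × 10^6 yeast cells/mL · Medium – fresh YPD growth medium · Doses – single compound concentration per well · Timing – static 4 h at 37 °C with compound, 1 h detection · Detection – adenylate kinase release luminescence · Read-out – signal increase indicating cell lysis · Control set – Clomiphene as positive lysis control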
Mot1-301 SUMO: inhibitors of SUMOylation pathway: yeast Mot1-301 growth rescue. AID 2716. growth rescue, % at 18.8 µM. S. cerevisiae Mot1-301 growth rescue, ATP luminescence, 38.5C; percent above DMSO median, 100 means doubled. 320,000 compounds, 1% hits;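 active = every valid replicate shows activation above 250% relative to neutral control wells; inactive = the rest, any valid replicate at or below 250%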;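 also: OY570 slx delta 5 strain wells were the positive control but not used for scaling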
* = called active by the depositor; · = not tested or not shown; ! = a repeat was not active. Hits are enriched below; roughly 1.5% of the tested compounds scored in any of these assays.

SMILES	Statin myotox sup	Cneo AK release	Mot1-301 SUMO
CCn1cc(Br)c(C(=O)Nc2nccs2)n1	10	·	1
O=C(Nc1ccc2c(c1)OCCO2)C1CCN(C(=O)c2ccc(Br)cc2)CC1	3	-2	4
CNC[C@@H]1Oc2ncc(Br)cc2C(=O)N([C@@H](C)CO)C[C@@H]1C	-2	-5	·
CCCN1CCN(C(=O)c2ccc3nc(CC)c(CC)nc3c2)CC1	-1	1	7
COc1ccccc1-c1ccc2c(c1)O[C@@H](CN(C)S(=O)(=O)c1ccc(F)cc1)[C@@H](C)CN([C@H](C)CO)S2(=O)=O	-26	1	·
CCc1nnc(NC(=O)COc2ccc3c(c2)OCO3)s1	3	·	260*
Nc1cc(C(=O)OCC(=O)N2CCN(C(=O)COC(=O)c3ccc(Cl)c(N)c3)CC2)ccc1Cl	1	1	·
O=C(CCc1ccccc1)Nc1ccc(N2CCOCC2)cc1	-4	-1	-6
COc1cc(/C=N/NS(=O)(=O)c2ccc(C)cc2)ccc1OCc1ccc(C(=O)O)cc1	·	·	-3
C[C@H](CO)N1C[C@H](C)[C@H](CN(C)C(=O)C2CCC2)Oc2ncc(-c3ccccc3F)cc2C1=O	3	0	·
C/C(CC(=O)Nc1cccc(Cl)c1Cl)=N\NC(=O)C(=O)N1CCCC1	5	4	0
C[C@H](O)C#Cc1ccc([C@@H]2[C@@H](CO)N3CCCCN(CC4CC4)C[C@H]23)cc1	-13	-3	·
CC1(C)CC(=O)C(C(=O)c2ccccc2)C(=O)C1	8	-1	-15
COc1ccc(NC(=O)N(C)C[C@H]2Oc3c(NC(=O)NC(C)C)cccc3C(=O)N([C@H](C)CO)C[C@@H]2C)cc1	96*	-1	4
BrC(=C\c1ccccc1)/C=N/Nc1nc(N2CCOCC2)nc(N2CCOCC2)n1	·	·	-25
O=C(O)C[C@@H]1CC[C@@H]2[C@H](COC[C@H](O)CN2S(=O)(=O)c2ccc(F)cc2)O1	-5	83*	·
Cc1noc(C)c1S(=O)(=O)Nc1ccc2c(c1)C(=O)N([C@@H](C)CO)C[C@@H](C)[C@H](CN(C)C(=O)Nc1ccc(F)cc1)OCCCC[C@@H](C)O2	·	4	·
O=C(CCC(=O)N1CCN(S(=O)(=O)c2ccc(Cl)cc2)CC1)Nc1cccc(Br)c1	72*	1	-27
C[C@@H]1CCCCO[C@H](CN(C)C(=O)Cc2ccccc2)[C@H](C)CN([C@H](C)CO)C(=O)c2cc(NS(=O)(=O)c3ccccc3)ccc2O1	·	47	·
Oc1c(N=NC(=S)Nc2ccccc2F)c2ccccc2n1Cc1ccccc1Cl	-19	-1	-16
C[C@@H]1CN([C@@H](C)CO)C(=O)c2cc(NC(=O)Nc3ccc4c(c3)OCO4)ccc2O[C@@H](C)CCCCO[C@H]1CN(C)C(=O)Nc1cccc2ccccc12	8	3	·
CC(=O)c1ccc(N2CCN(C3CCC(C(C)(C)C)CC3)CC2)cc1 (configuration not stated)	1	-1	256*
C[C@H](O)C#Cc1ccc([C@H]2[C@H](CO)N3CCCCN(CC4CCOCC4)C[C@@H]23)cc1	·	98*	·
CC(NC(=O)/C=C/c1ccccc1)c1ccccc1 (configuration not stated)	-27	2	29
CCCCC(C)n1[nH]c(=O)c2c(C)cc(C)nc21 (configuration not stated)	·	·	-13
SMILES	Statin myotox sup	Cneo AK release	Mot1-301 SUMO
Cc1ccc(S(=O)(=O)Nc2ccc3c(c2)CC(=O)N([C@@H](C)CO)C[C@H](C)[C@@H](CN(C)Cc2ccc(-c4ccccc4)cc2)O3)cc1	129*	2	·
COCCCn1c2nc3ccccc3nc2c2c(=O)n(Cc3ccccc3Cl)cnc21	·	·	1
O=C(NCc1ccco1)C(c1cccs1)N(C(=O)Cc1cccs1)c1ccccc1 (configuration not stated)	7	-2	167
O=C1c2ccccc2NC(c2cccc(F)c2)N1Cc1ccco1 (configuration not stated)	114*	-3	-14
CCCSC1=C(C#N)C(c2ccccc2C)CC(=O)N1 (configuration not stated)	134*	5	-5
COc1ccc(CN2CC(C(=O)NCCCN3CCOCC3)CC2=O)cc1 (configuration not stated)	98*	4	-4
COc1ccc(C#Cc2c(-c3ccccc3)n(-c3ccccc3)c3ccc(CO)cc23)cc1	89*	2	-16
C[C@@H]1CN([C@H](C)CO)C(=O)c2cc(NC(=O)Nc3ccc4c(c3)OCO4)ccc2O[C@H]1CN(C)C(=O)Nc1ccc(F)cc1	7	5	·
Cc1cc(C(=O)Nc2cccc3c2O[C@H](CN(C)C(=O)NC2CCCCC2)[C@@H](C)CN([C@H](C)CO)C3=O)n(C)n1	10	4	·
CC1CCCC(C)N1S(=O)(=O)c1ccc(Cl)cc1 (configuration not stated)	0	3	-3
COc1ccccc1C(=O)Nc1ccc2c(c1)C(=O)N(C)C[C@H](OC)[C@H](C)CN(C)[C@@H](C)CO2	4	-5	·
COc1ccc(NC(=O)CN2CCN(CC(=O)Nc3ccccc3OC)CC2)c(OC)c1	-12	1	·
O=C(Nc1cccc(Cl)c1)O/N=C\c1ccncc1	-13	-2	-8
O=C(C1CC(c2ccc(F)cc2)=NO1)N1CCN(Cc2ccccc2)CC1 (configuration not stated)	2	1	318*
COc1ccc(NC(=O)N(C)C[C@@H]2OCCCC[C@@H](C)Oc3ccc(NC(=O)Nc4c(C)noc4C)cc3C(=O)N([C@@H](C)CO)C[C@H]2C)cc1	-12	-2	·
COCCOc1cc(-n2ccnc2SC)c(Cl)cc1Cl	92*	-1	-4
Cc1noc(C)c1NC(=O)N(C)C[C@@H]1Oc2c(NS(=O)(=O)c3ccc(Cl)cc3)cccc2C(=O)N([C@H](C)CO)C[C@H]1C	·	-2	·
O=C(Nc1ccc2oc(-c3ccccc3F)nc2c1)c1ccccc1F	-19	-2	8
Cc1ccccc1OCc1nnc(SCC(=O)N2CCc3ccccc32)n1C	4	0	-11
CC(=O)c1cccc(NC(=O)Nc2cccnc2)c1	81*	-5	-19
O=C(N[C@@H]1CC[C@@H](CCn2cc(-c3ccccc3)nn2)O[C@H]1CO)c1cnccn1	-3	96*	·
O=C(c1cccc2ccccc12)N1CCN(c2ccc([N+](=O)[O-])c(NCc3ccco3)c2)CC1	·	-2	18
CC(C)(C)c1ccc(C(=O)c2c[nH]c(C(=O)NCCCn3ccnc3)c2)cc1	·	2	324*
C[C@@H]1CCCCO[C@@H](CN(C)C(=O)C2CCCCC2)[C@H](C)CN([C@@H](C)CO)C(=O)c2cc(NS(=O)(=O)c3ccc(Cl)cc3)ccc2O1	·	7	·
C[C@@H]1CN([C@@H](C)CO)C(=O)c2cc(Br)cnc2O[C@H]1CN(C)C(=O)C1CCOCC1	-18	-1	·
O=c1cc(-c2ccncc2)oc2ccccc12	115*	3	-15
CO[C@H]1O[C@H](CO)[C@@H](OC(=O)Nc2cccc(F)c2)[C@H](OC(=O)Nc2ccc3c(c2)OCO3)[C@@H]1OC(=O)Nc1ccc2c(c1)OCO2	·	-1	·
C[C@@H]1CN([C@@H](C)CO)C(=O)c2cccc(NC(=O)c3ccncc3)c2O[C@@H]1CN(C)C(=O)Nc1ccccc1	4	1	·
CC(C)NC(=O)Nc1ccc2c(c1)CC(=O)N([C@H](C)CO)C[C@H](C)[C@@H](CN(C)C(=O)Nc1ccc3c(c1)OCO3)O2	-11	100*	·

Screens: PubChem BioAssay, Broad Institute
